Reference: publication PMC2774623 (Biochemistry, 2008)

B1: NBD1 ΔF508: purified ΔF508 mutated recombinant murine NBD1 of CFTR (spanning sequence 389−673) (protein)
chain: TTGIIMENVTAFWEEGFGELLEKVQQSNGDRKHSSDENNVSFSHLCLVGNPVLKNINLNIEKGEMLAITGSTGSGKTSLLMLILGELEASEGIIKHSGRVSFCSQFSWIMPGTIKENIIGVSYDEYRYKSVVKACQLQQDITKFAEQDNTVLGEGGVTLSGGQRARISLARAVYKDADLYLLDSPFGYLDVFTEEQVFESCVCKLMANKTRILVTSKMEHLRKADKILILHQGSSYFYGTFSELQSLRPDFSSKLMGYDTFDQFTEERRSSILTETLRRFSVDD
B2: NBD1 wt: purified wild-type recombinant murine NBD1 of CFTR (spanning sequence 389−673) (protein)
chain: TTGIIMENVTAFWEEGFGELLEKVQQSNGDRKHSSDENNVSFSHLCLVGNPVLKNINLNIEKGEMLAITGSTGSGKTSLLMLILGELEASEGIIKHSGRVSFCSQFSWIMPGTIKENIIFGVSYDEYRYKSVVKACQLQQDITKFAEQDNTVLGEGGVTLSGGQRARISLARAVYKDADLYLLDSPFGYLDVFTEEQVFESCVCKLMANKTRILVTSKMEHLRKADKILILHQGSSYFYGTFSELQSLRPDFSSKLMGYDTFDQFTEERRSSILTETLRRFSVDD

Target: CK2α catalytic subunit
Test: SPR
Format: binding, human
Conditions: for kd (s^−1) × 10^−3: SPR BIAcoreX, CK2α coupled to CM5 chip, 25 °C, HBS pH 7.4, Langmuir 1:1 model; for association constant ka (as printed in text): SPR, binding to CK2α, unit not given
Summary of the method: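 Recombinant human CK2α, expressed in E. coli, amine-coupled to a CM5 chip (1600 RU). Mouse NBD1 analyte, wild type or ΔF508, at 15 μM, flowed at 10 μL/min, 25 °C, in HBS (10 mM Hepes pH 7.4, 150 mM NaCl, 3 mM EDTA, 0.005% P20). Blank-surface response subtracted; rate constants fitted to a 1:1 binding model.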

Molecule	kd (s^−1) × 10^−3 [s^−1 × 10^−3]	association constant ka (as printed in text)
B1	0.0877	0.96 × 10^3
B2	0.335	0.135 × 10^3
